In ChEMBL document CHEMBL4387722:
pEC50, pIC50: −log10 of the molar value.

Columns and labels:
[1] = biological target: T1, Phosphotyrosine protein phosphatase (Mycobacterium tuberculosis, UniProt A0A045ISB3); experiment: Inhibition of Mycobacterium tuberculosis His-tagged PtpB expressed in Escherichia coli Rosetta 2 (DE3) using pNPP as substrate after 30 mins by spectrophotometric method
T1 sequence (A0A045ISB3 whole entry): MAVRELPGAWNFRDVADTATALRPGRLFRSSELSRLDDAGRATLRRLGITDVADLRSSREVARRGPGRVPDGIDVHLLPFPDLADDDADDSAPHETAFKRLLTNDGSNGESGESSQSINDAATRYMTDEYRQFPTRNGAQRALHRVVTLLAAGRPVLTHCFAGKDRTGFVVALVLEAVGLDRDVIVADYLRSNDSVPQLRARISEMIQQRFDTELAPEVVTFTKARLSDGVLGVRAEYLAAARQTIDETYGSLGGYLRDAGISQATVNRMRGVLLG

[2] = biological target: T2, Tyrosine-protein phosphatase non-receptor type 1 (Homo sapiens, UniProt P18031); experiment: Inhibition of human PTPN1 expressed in Escherichia coli Rosetta 2 (DE3) using pNPP as substrate after 45 mins by spectrophotometric method
T2 sequence (P18031 whole entry): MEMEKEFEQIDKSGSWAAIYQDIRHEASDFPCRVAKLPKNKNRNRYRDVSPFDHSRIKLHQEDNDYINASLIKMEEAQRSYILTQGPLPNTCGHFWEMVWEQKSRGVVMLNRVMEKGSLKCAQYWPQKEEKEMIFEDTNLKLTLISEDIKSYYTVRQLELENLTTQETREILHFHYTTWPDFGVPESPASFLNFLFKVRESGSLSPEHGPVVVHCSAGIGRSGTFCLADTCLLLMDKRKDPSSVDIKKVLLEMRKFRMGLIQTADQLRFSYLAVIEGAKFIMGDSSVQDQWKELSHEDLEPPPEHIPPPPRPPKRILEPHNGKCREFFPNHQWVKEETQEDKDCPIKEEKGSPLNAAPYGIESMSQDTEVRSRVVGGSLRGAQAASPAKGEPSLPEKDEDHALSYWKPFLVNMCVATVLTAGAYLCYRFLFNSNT

[3] = biological target: T3, Tyrosine-protein phosphatase non-receptor type 2 (Homo sapiens, UniProt P17706); experiment: Inhibition of human PTPN2 expressed in Escherichia coli Rosetta 2 (DE3) using pNPP as substrate after 45 mins by spectrophotometric method
T3 sequence (P17706 whole entry): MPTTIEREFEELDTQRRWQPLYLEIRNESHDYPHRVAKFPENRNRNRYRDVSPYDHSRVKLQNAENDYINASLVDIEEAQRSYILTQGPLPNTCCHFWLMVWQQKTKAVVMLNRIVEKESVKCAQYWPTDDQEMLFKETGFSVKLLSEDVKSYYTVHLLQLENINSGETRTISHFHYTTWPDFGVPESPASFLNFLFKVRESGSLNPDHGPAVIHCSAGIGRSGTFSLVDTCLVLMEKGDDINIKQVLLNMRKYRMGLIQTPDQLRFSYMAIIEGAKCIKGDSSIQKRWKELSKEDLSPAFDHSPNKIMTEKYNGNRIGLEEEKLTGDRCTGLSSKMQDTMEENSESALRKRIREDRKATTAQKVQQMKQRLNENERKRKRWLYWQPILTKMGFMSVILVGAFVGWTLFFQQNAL

[4] = biological target: T4, Tyrosine-protein phosphatase non-receptor type 5 (Homo sapiens, UniProt P54829); experiment: Inhibition of human PTPN5 expressed in Escherichia coli Rosetta 2 (DE3) using pNPP as substrate after 45 mins by spectrophotometric method
T4 sequence (P54829 whole entry): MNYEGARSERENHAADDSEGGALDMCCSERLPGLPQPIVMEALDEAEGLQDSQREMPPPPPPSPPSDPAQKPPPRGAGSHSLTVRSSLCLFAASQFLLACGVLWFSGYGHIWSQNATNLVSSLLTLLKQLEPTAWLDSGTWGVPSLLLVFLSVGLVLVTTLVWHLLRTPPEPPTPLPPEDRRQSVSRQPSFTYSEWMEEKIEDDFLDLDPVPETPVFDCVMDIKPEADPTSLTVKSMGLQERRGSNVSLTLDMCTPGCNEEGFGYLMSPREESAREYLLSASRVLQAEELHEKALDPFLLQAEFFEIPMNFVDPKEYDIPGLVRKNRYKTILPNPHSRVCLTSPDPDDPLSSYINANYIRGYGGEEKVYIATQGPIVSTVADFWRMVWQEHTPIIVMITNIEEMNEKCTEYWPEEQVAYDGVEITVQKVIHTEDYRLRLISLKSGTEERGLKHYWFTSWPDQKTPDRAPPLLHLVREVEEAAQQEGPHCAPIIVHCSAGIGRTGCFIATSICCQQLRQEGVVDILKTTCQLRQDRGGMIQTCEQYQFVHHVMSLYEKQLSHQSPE

[5] = system: Mycobacterium tuberculosis; experiment: Antitubercular activity against Mycobacterium tuberculosis H37Rv after 5 days at 200 uM relative to control; assay type: functional; settings: 120 h
Procedure, shortened: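 M. tuberculosis grown in liquid culture with compound at a fixed 200 μM for 5 days. Growth inhibition expressed as percent of control.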

[6] = system: Mycobacterium tuberculosis; experiment: Antitubercular activity against Mycobacterium tuberculosis H37Rv after 5 days; assay type: functional, organism-based; settings: 120 h
[7] = Inhibition of refolded rhodanese (unknown origin) preincubated with Escherichia coli GroEL/GroES for 60 mins by measuring rhodanese enzyme activity followed by compound addition by Fe(SCN)3 dye based spectrometric analysis; set-up: species or system Homo sapiens
[8] = biological target: T5, Malate dehydrogenase, mitochondrial (Sus scrofa, UniProt P00346); experiment: Inhibition of refolded pig heart mitochondrial MDH preincubated with Escherichia coli GroEL/GroES for 45 mins using sodium mesoxalate as substrate followed by compound addition and measured after 20 to 30 mins by spectrometric analysis
T5 sequence (P00346 whole entry): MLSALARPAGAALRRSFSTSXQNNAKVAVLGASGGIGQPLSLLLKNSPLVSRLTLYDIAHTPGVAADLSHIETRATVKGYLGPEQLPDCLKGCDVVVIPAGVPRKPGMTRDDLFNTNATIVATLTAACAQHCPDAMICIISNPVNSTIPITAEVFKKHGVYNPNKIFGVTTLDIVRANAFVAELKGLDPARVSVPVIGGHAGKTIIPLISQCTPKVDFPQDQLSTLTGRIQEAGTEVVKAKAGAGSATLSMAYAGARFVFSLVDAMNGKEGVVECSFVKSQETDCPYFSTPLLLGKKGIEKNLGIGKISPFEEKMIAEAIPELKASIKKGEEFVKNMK

E. coli GroEL/ES [9] = biological target: T6, E. coli GroEL/ES (Escherichia coli, UniProt P0A6F5); experiment: Inhibition of Escherichia coli GroEL expressed in Escherichia coli DH5alpha/Escherichia coli GroES expressed in Escherichia coli BL21 (DE3) assessed as reduction in GroEL/GroES-mediated denatured rhodanese refolding by measuring rhodanese enzyme activity after 45 mins by Fe(SCN)3 dye based spectrometric analysis
E. coli GroEL/ES [10] = biological target: T6, E. coli GroEL/ES; experiment: Inhibition of Escherichia coli GroEL expressed in Escherichia coliDH5alpha/Escherichia coli GroES expressed in Escherichia coli BL21 (DE3) assessed as reduction in GroEL/GroES-mediated denatured pig heart mitochondrial MDH refolding by measuring MDH enzyme activity using sodium mesoxalate as substrate after 20 to 40 mins by spectrometric analysis
HSP60/HSP10 = HSP60/HSP10 (Homo sapiens, UniProt P10809); experiment: Inhibition of human HSP60 expressed in Escherichia coli Rosetta 2(DE3)/human HSP10 expressed in Escherichia coli Rosetta 2(DE3) pLysS cells assessed as reduction in HSP60/HSP10-mediated denatured pig heart mitochondrial MDH refolding by measuring MDH enzyme activity using sodium mesoxalate as substrate after 40 to 60 mins by spectrometric analysis
[11] = Cytotoxicity against human THLE3 cells assessed as reduction in cell viability after 48 hrs by Alamar blue assay; assay type: cell-based
Procedure, shortened: (§1)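 Alamar Blue viability read-out. Human liver (THLE-3) and kidney (HEK 293) cells incubated with compound for 48 h. Tested in dose-response to derive CC50.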

[12] = Cytotoxicity against human HEK293 cells assessed as reduction in cell viability after 48 hrs by Alamar blue assay; assay type: cell-based; procedure, shortened: as §1

HSP60/HSP10, sequence (P10809 whole entry): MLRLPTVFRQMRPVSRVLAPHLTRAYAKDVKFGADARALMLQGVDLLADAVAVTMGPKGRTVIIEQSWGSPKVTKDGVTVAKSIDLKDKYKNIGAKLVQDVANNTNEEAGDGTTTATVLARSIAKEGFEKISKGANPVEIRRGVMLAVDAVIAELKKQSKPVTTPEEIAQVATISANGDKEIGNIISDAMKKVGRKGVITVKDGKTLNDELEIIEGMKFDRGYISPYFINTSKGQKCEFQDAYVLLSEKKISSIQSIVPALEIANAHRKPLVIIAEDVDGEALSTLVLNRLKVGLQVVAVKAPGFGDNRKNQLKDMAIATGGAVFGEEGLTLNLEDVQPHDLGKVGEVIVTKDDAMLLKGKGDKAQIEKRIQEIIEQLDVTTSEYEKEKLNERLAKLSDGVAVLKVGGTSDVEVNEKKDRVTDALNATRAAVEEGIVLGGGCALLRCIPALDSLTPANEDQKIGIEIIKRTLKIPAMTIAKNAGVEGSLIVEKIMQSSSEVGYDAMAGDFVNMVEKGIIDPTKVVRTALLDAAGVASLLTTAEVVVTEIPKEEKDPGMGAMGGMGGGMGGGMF
HSP60/HSP10, sequence (P61604 whole entry, further chain): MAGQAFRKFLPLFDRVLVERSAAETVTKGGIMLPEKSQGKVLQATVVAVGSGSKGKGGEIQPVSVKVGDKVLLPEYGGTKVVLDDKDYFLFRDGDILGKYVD
T6 sequence (P0A6F5 whole entry, looked up): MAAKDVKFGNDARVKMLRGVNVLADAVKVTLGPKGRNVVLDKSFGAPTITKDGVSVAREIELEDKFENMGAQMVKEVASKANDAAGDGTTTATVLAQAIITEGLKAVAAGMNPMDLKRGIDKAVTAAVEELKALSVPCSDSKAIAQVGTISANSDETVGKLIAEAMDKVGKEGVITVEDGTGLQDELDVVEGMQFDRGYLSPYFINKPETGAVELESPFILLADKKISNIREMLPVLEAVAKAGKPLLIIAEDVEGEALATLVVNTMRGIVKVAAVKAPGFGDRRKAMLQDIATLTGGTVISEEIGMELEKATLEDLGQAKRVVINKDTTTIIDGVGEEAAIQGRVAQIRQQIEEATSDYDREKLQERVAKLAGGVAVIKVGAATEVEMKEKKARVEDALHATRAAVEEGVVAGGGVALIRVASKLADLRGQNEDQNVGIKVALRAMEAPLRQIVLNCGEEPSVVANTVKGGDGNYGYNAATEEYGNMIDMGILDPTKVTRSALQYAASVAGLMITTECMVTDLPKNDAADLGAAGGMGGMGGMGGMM

SMILES | pIC50 [1] | pIC50 [2] | pIC50 [3] | pIC50 [4] | inhibition at 200 µM [5] [%] | pEC50 [6] | pIC50 [7] | pIC50 [8] | pIC50 (E. coli GroEL/ES [9]) | pIC50 (E. coli GroEL/ES [10]) | pIC50 (HSP60/HSP10) | CC50 at 48 h [11] [µM] | CC50 at 48 h [12] [µM]
C=Cc1ccc(S(=O)(=O)Nc2ccc3oc(-c4ccccc4)nc3c2)cc1 | 4.29 | 4.35 | 4.34 | 4.46 | 86 | 3.82 | < 4.00 | < 4.20 | 3.76 | < 4.00 | < 4.00 | 50 | 53
O=S(=O)(Nc1ccc(-c2nc3ccccc3o2)cc1)c1ccc(F)c(C(F)(F)F)c1 | 4.44 | 4.40 | 4.44 | 4.37 | 77 | < 3.70 | < 4.00 | < 4.20 | 3.95 | 4.47 | 4.55 | 72 | 82
O=[N+]([O-])c1cc(S(=O)(=O)Nc2ccc(-c3nc4ccccc4o3)cc2)ccc1Cl | 4.46 | 4.42 | 4.21 | 4.34 | 52 | 3.71 | < 4.00 | < 4.20 | 4.36 | 4.70 | 4.77 | 24 | 85
Cc1ccccc1S(=O)(=O)Nc1ccc2oc(-c3ccccc3)nc2c1 | 4.23 | 4.39 | 4.54 | 4.52 | 61 | 3.71 | < 4.00 | < 4.20 | 3.90 | < 4.00 | < 4.00 | 35 | 57
CCc1ccc(S(=O)(=O)Nc2ccc3oc(-c4ccccc4)nc3c2)cc1 | 4.17 | 4.24 | 4.26 | 4.38 | 87 | 3.83 | < 4.00 | < 4.20 | 3.63 | < 4.00 | < 4.00 | 63 | 81
O=S(=O)(Nc1ccc(-c2nc3ccccc3o2)cc1)c1ccc(F)cc1 | 4.19 | 4.17 | 4.12 | 4.23 | 83 | 3.84 | < 4.00 | < 4.20 | 3.65 | 4.03 | 4.14 | 77 | > 100
Cc1ccc(S(=O)(=O)Nc2ccc3oc(-c4ccccc4)nc3c2)cc1 | 4.17 | 4.32 | 4.31 | 4.41 | 87 | 3.76 | < 4.00 | < 4.20 | 3.80 | < 4.00 | < 4.00 | 53 | 75
O=S(=O)(Nc1ccc2oc(-c3ccccc3)nc2c1)c1cccs1 | 4.09 | < 4.00 | 4.06 | 4.07 | 68 | < 3.70 | < 4.00 | < 4.20 | 3.67 | < 4.00 | 4.05 | 35 | 97
O=S(=O)(Nc1ccc2oc(-c3ccccc3)nc2c1)c1ccc(Cl)s1 | 4.27 | 4.12 | 4.14 | 4.36 | 71 | < 3.70 | < 4.00 | < 4.20 | 3.63 | < 4.00 | 4.15 | 43 | > 100
